The source made the active and inactive calls. The rule behind the calls is not given here.
How the values were obtained:
[1] = Drug uptake in mouse 4T1.2 cell lysosomes at 5 uM encapsulated within cucurbit[8]uril after 20 mins by LysoTracker Green staining based laser scanning confocal microscopic method; format: ADME, Lysosome
[2] = test system: 4T1.2; experiment: Growth inhibition of mouse 4T1.2 cells up to 20000 nM after 48 hrs by MTT assay; format: functional, cell-based
[3] = test system: 4T1.2; experiment: Growth inhibition of mouse 4T1.2 cells up to 20000 nM encapsulated within cucurbit[8]uril after 48 hrs by MTT assay; format: functional, cell-based
[4] = test system: Mus musculus; experiment: Toxicity in Balb/c mouse assessed as body weight loss at 2 mg/kg, iv administered twice weekly for 2 weeks relative to control; format: organism-based; conditions: in vivo, 336 h
Summary of the method: (§1)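 Non-tumor-bearing female Balb/c mice (9 weeks old), four per group, were dosed iv by tail vein on days 0, 3, 7 and 10. Dose was 2 mg/kg as mitoxantrone (complex adds 3 mg/kg Q[8]) in 0.9% saline vehicle. Body weight was recorded daily and expressed as mean change from baseline.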

[5] = test system: Mus musculus; experiment: Toxicity in Balb/c mouse assessed as body weight loss at 3 mg/kg, iv encapsulated within cucurbit[8]uril administered twice weekly for 2 weeks; format: organism-based; conditions: in vivo, 336 h; summary of the method: as §1
[6] = test system: Mus musculus; experiment: Toxicity in Balb/c mouse implanted with mouse 4T1.2 cells assessed as body weight loss at 3 mg/kg, iv encapsulated within cucurbit[8]uril administered twice weekly for 2 weeks; format: organism-based; conditions: in vivo, 336 h
Summary of the method: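 Mice bore orthotopic 4T1.2 mammary fat pad tumors, with treatment begun on day 8. Dosing was iv twice weekly for 2 weeks at 2 mg/kg mitoxantrone plus 3 mg/kg Q[8], in saline vehicle. Body weight was monitored. Culling at >20% weight loss, tumor >1500 mm3, or metastatic distress.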

[7] = test system: 4T1.2; experiment: Antitumor activity against mouse 4T1.2 cells implanted in Balb/c mouse assessed as tumor growth inhibition at 2 mg/kg, iv administered twice weekly for 2 weeks; format: functional, organism-based
Summary of the method: (§2)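 Female Balb/c mice given 1 × 105 4T1.2 cells into the fourth mammary fat pad. Dosing started once tumors were palpable on day 8. Dosed iv by tail vein twice weekly for 2 weeks, 2 mg/kg as mitoxantrone (complex adds 3 mg/kg Q[8]), in 0.9% saline vehicle. Primary tumors measured with digital calipers. Groups n = 10–11. One-way ANOVA against vehicle.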

[8] = test system: 4T1.2; experiment: Antitumor activity against mouse 4T1.2 cells implanted in Balb/c mouse assessed as tumor growth inhibition at 3 mg/kg, iv encapsulated within cucurbit[8]uril administered twice weekly for 2 weeks; format: functional, organism-based; summary of the method: as §2
[9] = test system: 4T1.2; experiment: Antitumor activity against mouse 4T1.2 cells implanted in Balb/c mouse assessed as mouse survival time at 3 mg/kg, iv encapsulated within cucurbit[8]uril administered twice weekly for 2 weeks measured up to 33 days; format: functional
Summary of the method: (§3)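 Female Balb/c mice given 1 × 10^5 4T1.2 cells into the fourth mammary fat pad. Treatment started on day 8 once tumours were palpable: 2 mg/kg mitoxantrone-equivalent (complex formulation also 3 mg/kg Q[8]) or 0.9% saline vehicle, by tail-vein iv, twice weekly for 2 weeks. Monitored to day 33. Culled at >20% weight loss, tumour >1500 mm3 or metastatic distress. Kaplan–Meier analysis with log-rank test.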

[10] = test system: 4T1.2; experiment: Antitumor activity against mouse 4T1.2 cells implanted in Balb/c mouse assessed as mouse survival rate at 2 mg/kg, iv administered twice weekly for 2 weeks measured up to 33 days (rvb = 30%); format: functional; conditions: 4T1.2, iv; summary of the method: as §3
[11] = Drug uptake in mouse 4T1.2 cell at 5 uM after 4 hrs by laser scanning confocal microscopic method
[12] = Drug uptake in mouse 4T1.2 cell at 5 uM encapsulated within cucurbit[8]uril after 4 hrs by laser scanning confocal microscopic method

For `O=C1c2c(O)ccc(O)c2C(=O)c2c(NCCNCCO)ccc(NCCNCCO)c21` [MITOXANTRONE], the Drug uptake [1] was “Active”, the “growth inhibition (GI)” value [2] was “Active” and the “growth inhibition (GI)” value [3] was “Active”. The Activity [4] was 15%, the Activity [5] was “Non-Toxic” and the Activity [6] was “Non-Toxic”. For the same compound, the TGI [7] was “Active”, the TGI [8] was “Active” and the Survival [9] was 26 days. For the same compound, the survival at 2 mg/kg [10] was 60%, the Drug uptake [11] was “Active” and the Drug uptake [12] was “Active”.

Reference: ChEMBL document CHEMBL3994676, “Encapsulation of Mitoxantrone within Cucurbit[8]uril Decreases Toxicity and Enhances Survival in a Mouse Model of Cancer” (ACS Med Chem Lett, 2017)
